Here are results for 2 molecules from ChEMBL document CHEMBL4052694, “Discovery of novel 5-oxa-2,6-diazaspiro[3.4]oct-6-ene derivatives as potent, selective, and orally available somatostatin receptor subtype 5 (SSTR5) antagonists for treatment of type 2 diabetes mellitus” (Bioorg Med Chem, 2017).

For one data set, the target named is hERG (KCNH2) (Homo sapiens, UniProt Q12809). Kind of data set: Inhibition of human ERG expressed in CHO cells assessed as decrease in peak tail current at 30 uM after 5 mins at -80 mV holding potential by patch clamp assay relative to control. In kind it is cell-based. To be noted: CHO cells expressing human ERG. In outline: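 hERG-expressing CHO cells grown at 32 °C in Ham's F-12 with 10% FBS and Geneticin. Population patch clamp, perforated with 100 µg/mL amphotericin B. PBS with Ca/Mg outside; 140 mM KCl, 2 mM MgCl2, 1 mM EGTA, 20 mM HEPES pH 7.3 inside. Holding -80 mV, step to 40 mV for 2 s, then -50 mV for 2 s. Peak tail current compared before and after 5 min with compound at 30 µM, n = 4.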

The subject of data set [1] is Mus musculus. Put plainly: Antidiabetic activity in HFD-fed C57BL/6J mouse assessed as decrease in blood glucose AUC at 100 mg/kg, po pretreated for 1 hr followed by glucose challenge after 1 hr of compound dosing measured up to 120 mins post glucose challenge by OGTT. Format: functional, organism-based. In outline: (§1)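 Male C57BL/6J mice on high-fat diet for ten days. Fasted from morning and grouped by weight and blood glucose at 4 h. Vehicle (0.5% methylcellulose) or compound given orally at 5.5 h; oral glucose 5 g/kg given 1 h later.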

The target of data set [2] is Somatostatin receptor type 3 (Homo sapiens) (UniProt P32745). Put plainly: Inhibition of human SSTR3 at 10 uM by radioligand binding assay relative to control.
Data set [3] in a line: Cmax in ICR mouse at 1 mg/kg, po administered as cassette dose by LC/MS/MS analysis. In kind it is ADME, organism-based. Details: dose 1 mg/kg, route oral. To be noted: in vivo. In outline:
(§2)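 Non-fasted male ICR mice, 8 weeks old, n = 3, dosed by cassette: 0.1 mg/kg iv, or 1 mg/kg po as a suspension in 0.5% methylcellulose. Plasma deproteinized with acetonitrile and measured by LC/MS/MS. AUC taken over 0–8 h.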

In data set [4] the test system is Mus musculus. Put plainly: Antidiabetic activity in HFD-fed C57BL/6J mouse assessed as increase in insulin secretion at 100 mg/kg, po pretreated for 1 hr followed by glucose challenge after 1 hr of compound dosing measured up to 120 mins post glucose challenge by OGTT.
Data set [5] relates to Mus musculus. Put plainly: Toxicity in HFD-fed C57BL/6J mouse assessed as induction of hypoglycemia at 100 mg/kg, po after 1 hr. Format: organism-based. As to conditions: in vivo.
A short description of data set [6]: Intrinsic clearance in human liver microsomes at 1 uM after 15 to 30 mins in presence of NADPH by LC/MS/MS analysis. Format: ADME, microsome. To be noted: read-out: CLH. The essentials: (§3)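 Liver microsomes at 0.2 mg/mL protein in 50 mM potassium phosphate buffer pH 7.4 with compound at 1 µM. Reaction started with an NADPH-generating system (5 mM MgCl2, 5 mM glucose-6-phosphate, 0.5 mM β-NADP+, 1.5 U/mL G6PDH). Stopped with acetonitrile at 15 and 30 min; analysed by LC/MS/MS. Metabolic velocity taken from the slope of concentration versus time.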
In general terms: Liver microsomes are vesicles of endoplasmic reticulum, rich in cytochrome P450 enzymes.

The nature of data set [7]: Oral bioavailability in ICR mouse at 1 mg/kg administered as cassette dose by LC/MS/MS analysis. In kind it is ADME, organism-based. As to conditions: in vivo. In outline:
as §2

A short description of data set [8]: Volume of distribution at steady state in ICR mouse at 0.1 mg/kg, iv administered as cassette dose by LC/MS/MS analysis. Format: ADME, organism-based. As to conditions: in vivo, read-out: Vdss. The essentials:
as §2

Data set [9] can be described thus: AUC (0 to 8 hrs) in ICR mouse at 1 mg/kg, po administered as cassette dose by LC/MS/MS analysis. Format: ADME, organism-based. Details: dose 1 mg/kg, time < 8 hr, route oral. As to conditions: in vivo. The essentials:
as §2

Data set [10] is described as follows: Tmax in ICR mouse at 1 mg/kg, po administered as cassette dose by LC/MS/MS analysis. In kind it is ADME, organism-based. To be noted: in vivo. In outline: as §2
Data set [11] concerns Mus musculus. Put plainly: Antidiabetic activity in HFD-fed C57BL/6J mouse assessed as decrease in blood glucose level administered po pretreated for 1 hr followed by glucose challenge after 1 hr of compound dosing measured up to 120 mins post glucose challenge by OGTT. Format: functional, organism-based. The essentials: (§4)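 Male C57BL/6J mice on high-fat diet for ten days. Fasted overnight and grouped by weight and blood glucose at 12.5 h. Compound given orally at 1, 3, 10 or 30 mg/kg in 0.5% methylcellulose at 15 h; oral glucose 5 g/kg at 16 h.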

The target in data set [12] is Somatostatin receptor type 4 (Homo sapiens) (UniProt P31391). Put plainly: Inhibition of human SSTR4 at 10 uM by radioligand binding assay relative to control.
Data set [13] in a line: Total clearance in ICR mouse at 0.1 mg/kg, iv administered as cassette dose by LC/MS/MS analysis. Format: ADME, organism-based. To be noted: in vivo. The essentials:
as §2

Data set [14] can be described thus: Intrinsic clearance in mouse liver microsomes at 1 uM after 15 to 30 mins in presence of NADPH by LC/MS/MS analysis. As to conditions: read-out: CLH. In kind it is ADME, microsome. The essentials: as §3
Data set [15] deals with Mus musculus. Put plainly: Antidiabetic activity in HFD-fed C57BL/6J mouse assessed as decrease in blood glucose level at 100 mg/kg, po pretreated for 1 hr followed by glucose challenge after 1 hr of compound dosing measured up to 120 mins post glucose challenge by OGTT. Format: functional, organism-based. In outline:
as §1

The target of data set [16] is Somatostatin receptor type 2 (Homo sapiens) (UniProt P30874). Put plainly: Inhibition of human SSTR2 at 10 uM by radioligand binding assay relative to control.
Data set [17] deals with Somatostatin receptor type 1 (Homo sapiens) (UniProt P30872). Kind of data set: Inhibition of human SSTR1 at 10 uM by radioligand binding assay relative to control.
In data set [18] the test system is Mus musculus. Put plainly: Antidiabetic activity in HFD-fed SSTR5 knockout C57BL/6J mouse assessed as decrease in blood glucose level administered po pretreated for 1 hr followed by glucose challenge after 1 hr of compound dosing measured up to 120 mins post glucose challenge by OGTT. In kind it is functional, organism-based.
The nature of data set [19]: Solubility of the compound in aqueous buffer solution at pH 6.8 after 18 hrs by HPLC analysis. In kind it is physicochemical. The essentials: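 0.4 mg compound in 0.4 mL aqueous buffer, pH 6.8 (Japanese Pharmacopoeia second disintegration fluid). Shaken at 500 rpm at 37 °C for 18 h, then filtered; dissolved concentration measured by HPLC.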
In data set [20] the test system is Mus musculus. Kind of data set: Antidiabetic activity in HFD-fed C57BL/6J mouse assessed as decrease in blood glucose AUC at 10 mg/kg, po pretreated for 1 hr followed by glucose challenge after 1 hr of compound dosing measured up to 120 mins post glucose challenge by OGTT. In kind it is functional, organism-based. In outline:
as §4

The test system of data set [21] is Mus musculus. Kind of data set: Antidiabetic activity in HFD-fed C57BL/6J mouse assessed as decrease in blood glucose level at 10 mg/kg, po pretreated for 1 hr followed by glucose challenge by OGTT. In kind it is functional, organism-based. The essentials:
as §4

Data set [22] has as its system Mus musculus. Kind of data set: Antidiabetic activity in HFD-fed C57BL/6J mouse assessed as increase in insulin secretion at 10 mg/kg, po pretreated for 1 hr followed by glucose challenge by OGTT. Format: functional, organism-based.
In data set [23] the test system is Mus musculus. Put plainly: Toxicity in HFD-fed C57BL/6J mouse assessed as induction of hypoglycemia at 10 mg/kg, po after 1 hr. Format: organism-based. As to conditions: in vivo.

≈ marks a conversion by molar mass, not a printed value. Calls of active or inactive are those of the source. The calls are words filed in the database; no cut-off is given here.

Chain of Somatostatin receptor type 2 (Homo sapiens) (P30874 whole entry): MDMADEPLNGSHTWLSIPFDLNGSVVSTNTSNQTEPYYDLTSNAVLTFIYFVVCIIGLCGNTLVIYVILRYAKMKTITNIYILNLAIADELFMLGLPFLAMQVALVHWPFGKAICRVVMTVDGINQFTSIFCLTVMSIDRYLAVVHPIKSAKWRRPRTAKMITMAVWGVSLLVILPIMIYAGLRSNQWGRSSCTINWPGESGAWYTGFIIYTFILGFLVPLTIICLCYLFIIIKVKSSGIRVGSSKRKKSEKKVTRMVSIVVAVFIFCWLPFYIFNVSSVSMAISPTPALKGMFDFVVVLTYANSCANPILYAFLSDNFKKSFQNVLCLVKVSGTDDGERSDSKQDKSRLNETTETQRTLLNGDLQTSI
Chain of Somatostatin receptor type 1 (Homo sapiens) (P30872 whole entry): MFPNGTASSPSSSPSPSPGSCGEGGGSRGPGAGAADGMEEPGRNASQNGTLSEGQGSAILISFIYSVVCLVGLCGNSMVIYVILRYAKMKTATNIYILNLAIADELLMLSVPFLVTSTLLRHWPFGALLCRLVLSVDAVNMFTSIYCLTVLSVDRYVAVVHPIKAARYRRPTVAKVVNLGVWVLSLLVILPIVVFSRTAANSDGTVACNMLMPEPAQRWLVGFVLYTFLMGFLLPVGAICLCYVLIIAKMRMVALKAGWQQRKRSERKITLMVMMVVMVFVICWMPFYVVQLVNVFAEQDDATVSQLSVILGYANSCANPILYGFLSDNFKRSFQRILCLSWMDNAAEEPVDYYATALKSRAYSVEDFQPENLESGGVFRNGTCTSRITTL
Chain of Somatostatin receptor type 4 (Homo sapiens) (P31391 whole entry): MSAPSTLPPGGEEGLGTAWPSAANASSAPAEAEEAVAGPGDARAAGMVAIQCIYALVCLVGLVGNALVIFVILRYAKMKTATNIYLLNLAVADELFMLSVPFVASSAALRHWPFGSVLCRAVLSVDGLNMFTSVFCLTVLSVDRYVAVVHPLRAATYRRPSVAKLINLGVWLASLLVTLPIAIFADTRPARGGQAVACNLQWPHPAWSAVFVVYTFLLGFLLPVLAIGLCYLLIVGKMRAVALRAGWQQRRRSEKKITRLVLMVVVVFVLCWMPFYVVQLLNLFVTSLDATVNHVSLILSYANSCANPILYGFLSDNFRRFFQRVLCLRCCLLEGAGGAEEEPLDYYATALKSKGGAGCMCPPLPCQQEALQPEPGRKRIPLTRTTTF
Chain of Somatostatin receptor type 3 (Homo sapiens) (P32745 whole entry): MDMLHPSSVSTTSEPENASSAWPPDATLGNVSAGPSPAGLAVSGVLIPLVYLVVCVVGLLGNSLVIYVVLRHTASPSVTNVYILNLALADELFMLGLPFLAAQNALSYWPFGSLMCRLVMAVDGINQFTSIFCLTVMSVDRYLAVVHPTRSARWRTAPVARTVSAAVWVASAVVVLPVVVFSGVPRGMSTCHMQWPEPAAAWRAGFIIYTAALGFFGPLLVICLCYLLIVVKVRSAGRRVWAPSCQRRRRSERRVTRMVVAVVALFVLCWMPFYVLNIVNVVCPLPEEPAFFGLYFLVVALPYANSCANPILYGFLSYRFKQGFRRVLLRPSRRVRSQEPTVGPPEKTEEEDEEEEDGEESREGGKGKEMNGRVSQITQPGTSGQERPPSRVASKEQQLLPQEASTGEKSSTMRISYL
Chain of hERG (KCNH2) (Q12809 whole entry): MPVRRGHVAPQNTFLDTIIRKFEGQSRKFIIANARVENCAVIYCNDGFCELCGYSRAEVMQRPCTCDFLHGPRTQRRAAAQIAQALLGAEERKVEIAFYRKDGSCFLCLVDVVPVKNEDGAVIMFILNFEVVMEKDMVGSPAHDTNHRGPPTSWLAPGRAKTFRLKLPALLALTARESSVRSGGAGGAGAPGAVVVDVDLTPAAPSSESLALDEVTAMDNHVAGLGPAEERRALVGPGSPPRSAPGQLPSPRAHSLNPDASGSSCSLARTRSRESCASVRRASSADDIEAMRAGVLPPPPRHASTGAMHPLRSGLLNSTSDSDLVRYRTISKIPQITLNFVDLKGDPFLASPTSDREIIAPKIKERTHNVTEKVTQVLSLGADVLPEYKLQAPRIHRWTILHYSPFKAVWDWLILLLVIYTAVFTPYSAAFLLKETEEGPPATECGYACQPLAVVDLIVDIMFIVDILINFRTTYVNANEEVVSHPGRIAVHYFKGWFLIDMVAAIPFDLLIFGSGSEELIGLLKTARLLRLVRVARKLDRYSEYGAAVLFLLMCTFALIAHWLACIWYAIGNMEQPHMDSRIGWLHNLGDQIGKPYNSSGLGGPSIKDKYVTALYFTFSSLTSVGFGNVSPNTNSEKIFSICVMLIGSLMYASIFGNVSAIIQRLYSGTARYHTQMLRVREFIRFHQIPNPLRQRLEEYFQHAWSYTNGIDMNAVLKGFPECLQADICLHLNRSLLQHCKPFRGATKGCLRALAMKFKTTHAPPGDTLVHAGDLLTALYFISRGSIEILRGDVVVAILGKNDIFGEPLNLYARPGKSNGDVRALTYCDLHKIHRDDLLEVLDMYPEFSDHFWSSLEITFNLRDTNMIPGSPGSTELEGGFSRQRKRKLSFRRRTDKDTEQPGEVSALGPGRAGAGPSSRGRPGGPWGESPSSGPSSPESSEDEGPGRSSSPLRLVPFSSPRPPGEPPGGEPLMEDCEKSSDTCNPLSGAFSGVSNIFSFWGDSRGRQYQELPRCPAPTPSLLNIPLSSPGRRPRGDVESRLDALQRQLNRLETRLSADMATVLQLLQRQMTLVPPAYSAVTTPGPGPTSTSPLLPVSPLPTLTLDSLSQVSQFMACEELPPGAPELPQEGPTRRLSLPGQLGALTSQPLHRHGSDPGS

By inhibition is commonly meant the relative decrease from the control value, in per cent. For orientation: Cmax means the maximum level reached in the sampled fluid or tissue. In general, bioavailability refers to the share of a dose that reaches the circulation, judged against a reference dose that is usually intravenous. Lower therefore signals little systemic uptake. As usually defined, the AUC(0-t) is exposure summed from dosing to a finite time, without extrapolation to infinity. Higher therefore signals more exposure. Broadly, the Tmax is the time from dosing to the highest level. As usually defined, the clearance is a measure of how efficiently the substance is removed, as volume per time. A low value points to inefficient removal. Broadly, the solubility is the dissolved amount per volume that the medium holds. A lower solubility goes with a poorly soluble substance. On to `CCOc1cc(CN2CC3(CC(N4CCC(C(=O)O)CC4)=NO3)C2)cc(OCC)c1-c1ccc(F)cc1`, for which the inhibition at 5 min, 30 µM on hERG (KCNH2) was 5.6%. In addition, the result in the data set with Mus musculus [1], with Mus musculus [4] and with Mus musculus [15] was Active. Besides, the inhibition in data set [2] was found to be 14%; in data set [12], 10%; in [16], 8%; in data set [17], 11%. The molecule also yielded a Cmax in data set [3] of 74.8 ng/mL. The Activity result in the data set on Mus musculus [5] was “Non-Toxic”; in the data set on Mus musculus [11], “Dose-dependent effect”. Besides, the microsomal CLint at 1 µM in data set [6] is under 10 µL/min/mg; in data set [14] it was 19 µL/min/mg. Besides, the bioavailability in data set [7] amounted to 58%. Moreover, the Vd in [8] is 3.05 L/kg. Moreover, in data set [9], the AUC(0-t) at 8 h came to 332 ng·h/mL. In addition, the Tmax in data set [10] came out at 2 h. This molecule had a clearance in data set [13] of 29.3 mL/min/kg. Also, the result in the data set on Mus musculus [18] was inactive. Besides, in [19], the solubility at 18 h is 260 µg/mL (≈ 508 µM).

For `COc1ccc(Cl)cc1C(=O)NCCc1ccc(S(=O)(=O)NC(=O)NC2CCCCC2)cc1` [GLYBURIDE], the result in the data set with Mus musculus [20], with Mus musculus [21] and in the data set with Mus musculus [22] was Active. Further, in the data set with Mus musculus [23], the Activity result is given as “Toxic”.
